The values that follow come from article PMC3996483 (Scientific Reports, 2014).

Series [1] deals with T1, NS5A^33–202 domain 1, HCV genotype 1b (con1) (Hepatitis C virus genotype 1b, UniProt Q9WMX2).
T1 sequence (Q9WMX2 2005-2174): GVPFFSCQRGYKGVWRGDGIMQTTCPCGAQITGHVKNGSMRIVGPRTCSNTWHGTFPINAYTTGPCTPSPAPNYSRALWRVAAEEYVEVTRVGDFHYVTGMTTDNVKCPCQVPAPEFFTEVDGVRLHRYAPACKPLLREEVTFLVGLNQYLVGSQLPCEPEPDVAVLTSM
As to the kind of experiment: MST binding assay, NS5A domain 1 residues 33–202. The procedure, abridged:
(§1)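 Recombinant HCV 1b (con1) NS5A was expressed with a 6-His/TEV tag, Ni- and size-exclusion purified, and the tag cleaved. Ligand: 16-step 2–4-fold dilutions. Capillaries were heated at 40% laser for 30 s, then cooled 5 s. Fnorm normalised to baseline and maximum; KD by mass-action fit; ≥3 replicates.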

The target in series [2] is T2, NS5A^26–202 domain 1, HCV genotype 1b (con1) (Hepatitis C virus genotype 1b, UniProt Q9WMX2).
T2 sequence (Q9WMX2 1998-2174): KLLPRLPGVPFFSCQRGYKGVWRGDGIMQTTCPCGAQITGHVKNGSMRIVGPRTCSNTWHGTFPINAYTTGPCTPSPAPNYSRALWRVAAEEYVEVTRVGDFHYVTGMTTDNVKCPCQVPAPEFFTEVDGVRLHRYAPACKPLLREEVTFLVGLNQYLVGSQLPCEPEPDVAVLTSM
Description: MST binding assay, NS5A domain 1 residues 26–202. The procedure, abridged:
as §1

The target of series [3] is T3, Y93H NS5A^33–202, HCV genotype 1b (con1) (Hepatitis C virus genotype 1b, UniProt Q9WMX2, Y2065H).
T3 sequence (Q9WMX2 2005-2174 Y2065H): T1 sequence (Q9WMX2 2005-2174) with Y61H
As to the kind of experiment: MST binding assay, Y93H resistance mutant.

In series [4] the test system is Y93H NS5A^33–202, HCV genotype 1b (con1). As to the kind of experiment: MST binding assay, Y93H resistance mutant. Particulars: MST in vitro assay, Y93H NS5A^33–202 vs NS5A^33–202. Also on record: species or system Hepatitis C virus.
The target in series [5] is T4, L31V NS5A^26–202, HCV genotype 1b (con1) (Hepatitis C virus genotype 1b, UniProt Q9WMX2, L2003V).
T4 sequence (Q9WMX2 1998-2174 L2003V): T2 sequence (Q9WMX2 1998-2174) with L6V
As to the kind of experiment: MST binding assay, L31V resistance mutant.

Series [6] is described as follows: Solubility. The series is classed as physicochemical. Particulars: pH 7, aqueous buffer.
Series [7] has as its target T1, NS5A^33–202 domain 1, HCV genotype 1b (con1). Description: SEC-MALLS analysis of NS5A oligomerisation state. Particulars: NS5A^33–202 alone 39 ± 5 kDa (dimer), dimerisation state not affected. In short, it runs like this: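 Multi-angle laser light scattering was run in batch mode (0.1 ml/min) and after size-exclusion (0.35 ml/min). Protein was run at 0.3–4 mg/ml with refractive-index detection and dn/dc 0.185; BSA served as control. Weight-average molar mass was taken from all points.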

The subject of series [8] is HCV replicon (NS5A genotypes and subtypes). Particulars: cited from earlier work.
The test system of series [9] is HCV genotype 1a. Particulars: cited from earlier work.
Series [10] relates to HCV genotype 2a (J6). As to conditions: cited from earlier work.
Series [11] deals with HCV genotype 3a (S52). Particulars: cited from earlier work.
Series [12] deals with HCV genotype 1b (con1). Particulars: cited from earlier work.
Series [13] deals with the molecule itself. As to the kind of experiment: SEC-MALS. Background: SEC sorts molecules by how far they enter the pores of the column.

Substitutions are numbered along the chain they refer to. “Also recorded” adds a separate entry of the source. Where only a bound is given, the exact number is not on record here.

What is called Kd is the equilibrium constant for the complex coming apart. A low value points to tighter binding. One may read the solubility as how much of the substance goes into solution per volume. Broadly, the EC50 is the concentration that produces a half-maximal response. For `COC(=O)N[C@H](C(=O)N1CCC[C@H]1c1nc(-c2ccc(-c3ccc(-c4c[nH]c([C@@H]5CCCN5C(=O)[C@@H](NC(=O)OC)C(C)C)n4)cc3)cc2)c[nH]1)C(C)C` [BMS-790052, daclatasvir], the dissociation constant Kd is 8 ± 3 nM in series [1], 210 ± 46 nM in [2] and more than 500 nM in [3]. For the same molecule, the “Compound binding after incubation of NS5A with excess 5rU” value in series [1] (MST, NS5A^33–202 incubated with 100-fold excess 5rU prior to adding compound) is listed as “eliminated binding”. Further, the “decrease in KD (binding), Y93H versus wild type” value in [4] is more than 50 fold. The “KD / binding (in words)” value in [5] was “did not show any detectable binding; also recorded: no detectable binding”. Further, the solubility in series [6] is less than 1.6 µg/mL. The “average molecular weight of NS5A^33–202 after addition of substance” value in series [7] turned out to be 41 ± 7 kDa. For the same molecule, the “resistance conferred by L31V/M/F mutations” value in series [8] (NS5A L31V/M/F) is reported as 23- to 3,350 fold. In series [8] (NS5A Y93H/N/C), the “resistance conferred by Y93H/N/C mutations” value was 19- to 47,000 fold. Besides, the concentration giving a half-maximal response (EC50) in series [8] (replicon, most genotypes and subtypes) is 0.002 to 0.15 nM; in series [9] (replicon, genotype 1a (J1)), 1.1 nM; in series [10] (replicon) it was 14 nM; in series [11] (replicon) it was 0.9 nM. Further, the “decrease in EC50 by Y93H/C resistance mutation” value in series [9] (genotype 1a (H77), Y93H/C) is given as 220 fold; in series [10] (Y93H/C), 143 fold; in [11] (Y93H/C) it was 2,111 fold; in series [12] (replicon, Y93H/C), ~ 5 fold. Further, the “resistance conferred by L31V mutation” value in series [12] (replicon assays, L31V) was 23 fold.

B1: HCV genotype 1b (con1) NS5A domain 1, residues 33–202 (domain or fragment, Hepatitis C virus genotype 1b (con1), UniProt Q9WMX2 2005-2174, looked up)
chain: T1 sequence (Q9WMX2 2005-2174)
The term stoichiometry N denotes a count of units in the complex or per binding partner. Consider B1, for which the “stoichiometry N” value in [13] is 2.
